Assay results from ChEMBL document CHEMBL1135230, “Synthesis of Sordaricin analogues as potent antifungal agents against Candida albicans” (2002).
Values after ≈ are worked out from the molar mass of the structure shown.

Columns and labels:
Type in all cases: functional
Nakaseomyces glabratus = experiment: Tested in vitro for the minimum inhibitory concentration (MIC) against Candida glabrata ATCC 90030
Outline: (§1)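 Broth MIC determined in RPMI1640 at pH 7.0, incubated at 35 °C; MIC taken as the lowest concentration giving 80% inhibition of fungal growth.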

Candida albicans [1] = experiment: Tested in vitro for the minimum inhibitory concentration (MIC) against Candida albicans ATCC 64550; outline: as §1
Candida albicans [2] = experiment: Tested in vitro for the minimum inhibitory concentration (MIC) against Candida albicans TIMM3164; outline: as §1
Candida albicans [3] = experiment: Tested in vitro for the minimum inhibitory concentration (MIC) against Candida albicans SANK51486; outline: as §1
Candida tropicalis = experiment: Tested in vitro for the minimum inhibitory concentration (MIC) against Candida tropicalis ATCC750; outline: as §1
Candida albicans [4] = experiment: Tested in vitro for the minimum inhibitory concentration (MIC) against Candida albicans ATCC 24433; outline: as §1

Compound | MIC (Nakaseomyces glabratus) | MIC (Candida albicans [1]) | MIC (Candida albicans [2]) | MIC (Candida albicans [3]) | MIC (Candida tropicalis) | MIC (Candida albicans [4])
CC(C)C1=CC2CC3(C=O)[C@@H]4CC[C@@H](C)[C@H]4CC2(CON=C2CCCCC2)C13C(=O)O (stereo not given in full) | 0.063 µg/mL (≈ 0.147 µM) | 0.063 µg/mL (≈ 0.147 µM) | 0.063 µg/mL (≈ 0.147 µM) | 0.031 µg/mL (≈ 0.0725 µM) | 1 µg/mL (≈ 2.34 µM) | 0.031 µg/mL (≈ 0.0725 µM)
CC(C)C1=CC2CC3(C=O)[C@@H]4CC[C@@H](C)[C@H]4CC2(C(=O)NC2CCCCC2)C13C(=O)O (stereo not given in full) | 0.5 µg/mL (≈ 1.17 µM) | > 4 µg/mL | > 4 µg/mL | > 4 µg/mL | > 4 µg/mL | > 4 µg/mL
CC(C)C1=CC2CC3(C=O)[C@@H]4CC[C@@H](C)[C@H]4CC2(C(=O)OC2CCCCC2)C13C(=O)O (stereo not given in full) | 0.5 µg/mL (≈ 1.17 µM) | 0.5 µg/mL (≈ 1.17 µM) | 0.25 µg/mL (≈ 0.583 µM) | ≤ 0.125 µg/mL | 4 µg/mL (≈ 9.33 µM) | ≤ 0.125 µg/mL
CC(C)C1=CC2CC3(C=O)[C@@H]4CC[C@@H](C)[C@H]4CC2(/C=N/OC2CCCCC2)C13C(=O)O (stereo not given in full) | 0.125 µg/mL (≈ 0.292 µM) | 0.063 µg/mL (≈ 0.147 µM) | 0.063 µg/mL (≈ 0.147 µM) | 0.031 µg/mL (≈ 0.0725 µM) | 1 µg/mL (≈ 2.34 µM) | 0.031 µg/mL (≈ 0.0725 µM)
C/C=C/C=C\C(=O)O[C@H]1[C@H](O)[C@H](OCC23C[C@@H]4[C@H](C)CC[C@H]4C4(C=O)CC2C=C(C(C)C)C34C(=O)O)O[C@H](C)[C@H]1OC (stereo not given in full) | > 4 µg/mL | 0.5 µg/mL (≈ 0.852 µM) | 0.5 µg/mL (≈ 0.852 µM) | 0.25 µg/mL (≈ 0.426 µM) | 0.5 µg/mL (≈ 0.852 µM) | 0.5 µg/mL (≈ 0.852 µM)
CC(C)C1=CC2CC3(C=O)[C@@H]4CC[C@@H](C)[C@H]4CC2(COC2CCCCC2)C13C(=O)O (stereo not given in full) | ≤ 0.063 µg/mL | 0.25 µg/mL (≈ 0.603 µM) | 0.25 µg/mL (≈ 0.603 µM) | ≤ 0.063 µg/mL | 2 µg/mL (≈ 4.82 µM) | 0.125 µg/mL (≈ 0.302 µM)
CC(C)C1=CC2CC3(C=O)[C@@H]4CC[C@@H](C)[C@H]4CC2(CN(C)C2CCCCC2)C13C(=O)O (stereo not given in full) | 8 µg/mL (≈ 18.7 µM) | 16 µg/mL (≈ 37.4 µM) | 16 µg/mL (≈ 37.4 µM) | 8 µg/mL (≈ 18.7 µM) | > 16 µg/mL | 8 µg/mL (≈ 18.7 µM)
CCC(C)n1ncn(-c2ccc(N3CCN(c4ccc(OC[C@H]5CO[C@](Cn6cncn6)(c6ccc(Cl)cc6Cl)O5)cc4)CC3)cc2)c1=O (stereo not given in full) [ITRACONAZOLE] | 1 µg/mL (≈ 1.42 µM) | 1 µg/mL (≈ 1.42 µM) | 0.25 µg/mL (≈ 0.354 µM) | 0.031 µg/mL (≈ 0.0439 µM) | 0.5 µg/mL (≈ 0.709 µM) | 0.125 µg/mL (≈ 0.177 µM)
OC(Cn1cncn1)(Cn1cncn1)c1ccc(F)cc1F [FLUCONAZOLE] | > 4 µg/mL | > 4 µg/mL | > 4 µg/mL | 0.25 µg/mL (≈ 0.816 µM) | 0.5 µg/mL (≈ 1.63 µM) | 0.5 µg/mL (≈ 1.63 µM)
CC(C)C1=CC2CC3(C=O)[C@@H]4CC[C@@H](C)[C@H]4CC2(CSC2CCCCC2)C13C(=O)O (stereo not given in full) | 0.031 µg/mL (≈ 0.072 µM) | 0.125 µg/mL (≈ 0.29 µM) | 0.063 µg/mL (≈ 0.146 µM) | ≤ 0.016 µg/mL | 2 µg/mL (≈ 4.64 µM) | 0.031 µg/mL (≈ 0.072 µM)
